# Data reported in publication PMC4433755 (Clinical cancer research : an official journal of the …, 2015).
# What was measured:
# [1] = test system: metabolism of JNJ-38877605 in human 12000×g liver supernatant; format: in vitro ADME; conditions: 5 μM 3H-JNJ-38877605, human 12000×g liver supernatant
# In short: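 5 μM 3H-labelled test compound incubated with human 12000×g liver supernatant, with and without specific inhibitors of aldehyde oxidase/CYP2C8 or of CYP-450. Metabolites identified by LC-MS and quantified via the 3H label. Read-out is % inhibition of formation of each metabolite and of summed metabolite formation.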
# [2] = pharmacokinetics in humans, phase I study; format: in vivo, human; conditions: patients
# In short: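 Patients received oral test compound once daily in 21-day cycles: 60 mg starting dose, with 10-40 mg OD levels added later. Blood was sampled at pre-specified times from cycle 1 day 1. Parent and N-desmethyl metabolite M2 were quantified in plasma. Cmax, tmax, t1/2, AUC and terminal elimination rate were calculated.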
# [3] = metabolite formation in human liver microsomes; format: in vitro ADME; conditions: 5 μM 3H-JNJ-38877605, 120 min
# In short: (§1)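 Radiolabelled (3H) test compound was incubated with human liver subcellular fractions (microsomes or 12000 ×g supernatant). Metabolites were identified by LC-MS and quantified only where a reference standard or 3H label existed. Parallel incubations included specific inhibitors, quercetin (aldehyde oxidase/CYP2C8) or 1-aminobenzotriazole (CYP-450). Results were expressed as % inhibition of metabolite formation.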
# c-Met Kinase = conditions: read-out: IC50 for c-Met Kinase in vitro; cited from earlier work
# [4] = plasma metabolite profiling, dog; format: in vivo; conditions: 3H-JNJ-38877605 2.5 mg/kg, at about Cmax (1-4 h)
# [5] = phase I first-in-human dose escalation study, toxicity; format: in vivo
# [6] = plasma metabolite profiling, rabbit; format: in vivo; conditions: 3H-JNJ-38877605 100 mg/kg, at about Cmax (1-4 h)
# Fms = conditions: of 246 kinases tested; cited from earlier work
# [7] = plasma metabolite profiling, rat; format: in vivo; conditions: 3H-JNJ-38877605 2.5 mg/kg, at about Cmax (1-4 h)
# [8] = plasma metabolite profiling, man; format: in vivo, human; conditions: 60 mg, at about Cmax (1-4 h)
# [9] = metabolite formation in human liver 12000 ×g supernatant; format: in vitro ADME; conditions: 5 μM 3H-JNJ-38877605, 120 min
# In short: as §1
# [10] = 1-month non-GLP toxicology study in male rabbit, post-mortem kidney changes; format: in vivo; conditions: 1-month dosing; for Basophilia, corticotubular with basement membrane thickening, incidence / Dilatation, collecting ducts with amorphous material, incidence / Dilation, corticotubular, extending towards cortex, incidence / Fibrosis, cortical, incidence / Hypertrophy, corticotubular; with spicules and multinucleated cells, incidence: N 4
# [11] = group 2: 50 mg/kg 3/week (150 mg/kg/week)
# [12] = group 3: 100 mg/kg 1/week (100 mg/kg/week)
# [13] = group 4: 200 mg/kg 1/week (200 mg/kg/week)
# [14] = group 5: 100 mg/kg 3/week (300 mg/kg/week)
# [15] = group 6: 50 mg/kg 1/day (350 mg/kg/week)
compound,measurement,setting,value
Nn1nnc2ccccc21 [1-aminobenzotriazole],"% inhibition of metabolite formation, M1/M2",[1],58%
same,"% inhibition of metabolite formation, M3",[1],1%
same,"% inhibition of metabolite formation, M4",[1],70%
same,"% inhibition of metabolite formation, UD (sum of all metabolite formation)",[1],19%
O=c1c(O)c(-c2ccc(O)c(O)c2)oc2cc(O)cc(O)c12 [Quercetin],"% inhibition of metabolite formation, M1/M2",[1],75%
same,"% inhibition of metabolite formation, M3",[1],94%
same,"% inhibition of metabolite formation, M4",[1],73%
same,"% inhibition of metabolite formation, UD (sum of all metabolite formation)",[1],112%
Cn1cc(-c2ccc3nnc(C(F)(F)c4ccc5ncccc5c4)n3n2)cn1 [JNJ-38877605],accumulation after 21 days,[2]; oral OD,virtually no accumulation
same,plasma half-life,[2]; oral,short
same,time of Cmax after ingestion,[2]; oral,1.5 to 4 h
same,formation of metabolites after incubation of JNJ-38877605,[3],12.8
same,IC50,c-Met Kinase,4.7 nM
same,concentration in plasma,[4],575 ngeq/ml
same,patients with grade 1 SCr increase,[5]; 40 mg OD,2/3
same,"serum creatinine (SCr) increase, CTCAE grade","[5]; 60 mg OD, all 5 subjects, asymptomatic",Grade 1
same,time to SCr increase after start of treatment,"[5]; 60 mg OD, in 4 patients",2 to 3 days
same,glomerular filtration rate by Cr51 measurement,"[5]; 1 patient, 40 mg cohort, cycle 1 day 21 (98 pre-treatment)",45 ml/min/1.73m^2
same,decrease of glomerular filtration rate by Cr51 measurement,"[5]; 1 patient, 40 mg cohort, pre-treatment to cycle 1 day 21",> 50%
same,renal toxicity,[5]; 10 and 20 mg OD,no indication of renal toxicity
same,concentration in plasma,[6],22836 ngeq/ml
same,selectivity for c-Met kinase relative to the next most potently inhibited kinase (Fms),Fms,> 833 fold
same,concentration in plasma,[7],1466 ngeq/ml
same,concentration in plasma,[8],111 ngeq/ml
same,formation of metabolites after incubation of JNJ-38877605,[9],26.0
same,"Dilatation, collecting ducts with amorphous material, animals graded minimal",[10]; [11],3
same,"Dilatation, collecting ducts with amorphous material, animals graded moderate",[10]; [11],0
same,"Dilatation, collecting ducts with amorphous material, animals graded slight",[10]; [11],0
same,"Kidney weights, fold change vs control",[10]; [11],×0.93 fold
same,"Basophilia, corticotubular with basement membrane thickening, incidence",[10]; [11],2
same,"Dilatation, collecting ducts with amorphous material, incidence",[10]; [11],3
same,"Dilation, corticotubular, extending towards cortex, incidence",[10]; [11],0
same,"Fibrosis, cortical, incidence",[10]; [11],0
same,"Hypertrophy, corticotubular; with spicules and multinucleated cells, incidence",[10]; [11],1
same,"Dilatation, collecting ducts with amorphous material, animals graded minimal",[10]; [12],1
same,"Dilatation, collecting ducts with amorphous material, animals graded moderate",[10]; [12],0
same,"Dilatation, collecting ducts with amorphous material, animals graded slight",[10]; [12],3
same,"Basophilia, corticotubular with basement membrane thickening, incidence",[10]; [12],2
same,"Dilatation, collecting ducts with amorphous material, incidence",[10]; [12],4
same,"Dilation, corticotubular, extending towards cortex, incidence",[10]; [12],0
same,"Fibrosis, cortical, incidence",[10]; [12],0
same,"Hypertrophy, corticotubular; with spicules and multinucleated cells, incidence",[10]; [12],3
same,"Dilatation, collecting ducts with amorphous material, animals graded minimal",[10]; [13],0
same,"Dilatation, collecting ducts with amorphous material, animals graded moderate",[10]; [13],1
same,"Dilatation, collecting ducts with amorphous material, animals graded slight",[10]; [13],3
same,"Dilation, corticotubular, extending towards cortex, animals graded minimal",[10]; [13],2
same,"Dilation, corticotubular, extending towards cortex, animals graded slight",[10]; [13],1
same,"Fibrosis, cortical, animals graded minimal",[10]; [13],0
same,"Fibrosis, cortical, animals graded slight",[10]; [13],1
same,"Kidney weights, fold change vs control",[10]; [13],×1.20 fold
same,"Basophilia, corticotubular with basement membrane thickening, incidence",[10]; [13],4
same,"Dilatation, collecting ducts with amorphous material, incidence",[10]; [13],4
same,"Dilation, corticotubular, extending towards cortex, incidence",[10]; [13],3
same,"Fibrosis, cortical, incidence",[10]; [13],1
same,"Hypertrophy, corticotubular; with spicules and multinucleated cells, incidence",[10]; [13],4
same,"Dilatation, collecting ducts with amorphous material, animals graded minimal",[10]; [14],1
same,"Dilatation, collecting ducts with amorphous material, animals graded moderate",[10]; [14],1
same,"Dilatation, collecting ducts with amorphous material, animals graded slight",[10]; [14],2
same,"Dilation, corticotubular, extending towards cortex, animals graded minimal",[10]; [14],2
same,"Dilation, corticotubular, extending towards cortex, animals graded slight",[10]; [14],1
same,"Fibrosis, cortical, animals graded minimal",[10]; [14],2
same,"Fibrosis, cortical, animals graded slight",[10]; [14],0
same,"Kidney weights, fold change vs control",[10]; [14],×1.13 fold
same,"Basophilia, corticotubular with basement membrane thickening, incidence",[10]; [14],3
same,"Dilatation, collecting ducts with amorphous material, incidence",[10]; [14],4
same,"Dilation, corticotubular, extending towards cortex, incidence",[10]; [14],3
same,"Fibrosis, cortical, incidence",[10]; [14],2
same,"Hypertrophy, corticotubular; with spicules and multinucleated cells, incidence",[10]; [14],4
same,"Dilatation, collecting ducts with amorphous material, animals graded minimal",[10]; [15],0
same,"Dilatation, collecting ducts with amorphous material, animals graded moderate",[10]; [15],2
same,"Dilatation, collecting ducts with amorphous material, animals graded slight",[10]; [15],2
same,"Dilation, corticotubular, extending towards cortex, animals graded minimal",[10]; [15],2
same,"Dilation, corticotubular, extending towards cortex, animals graded slight",[10]; [15],1
same,"Fibrosis, cortical, animals graded minimal",[10]; [15],1
same,"Fibrosis, cortical, animals graded slight",[10]; [15],1
same,"Basophilia, corticotubular with basement membrane thickening, incidence",[10]; [15],4
same,"Dilatation, collecting ducts with amorphous material, incidence",[10]; [15],4
same,"Dilation, corticotubular, extending towards cortex, incidence",[10]; [15],3
same,"Fibrosis, cortical, incidence",[10]; [15],2
same,"Hypertrophy, corticotubular; with spicules and multinucleated cells, incidence",[10]; [15],4
FC(F)(c1ccc2ncccc2c1)c1nnc2ccc(-c3cn[nH]c3)nn12 [M2],concentration in plasma,[4],31 ngeq/ml
same,concentration in plasma,[6],6388 ngeq/ml
same,concentration in plasma,[7],136 ngeq/ml
same,concentration in plasma,[8],3 ngeq/ml
